Source: ChEMBL document CHEMBL3351675, “Novel benzenesulfonylureas containing thiophenylpyrazoline moiety as potential antidiabetic and anticancer agents” (Bioorg Med Chem Lett, 2014)
The source made the active and inactive calls. No cut-off for these calls is given here.

What was measured:
Rattus norvegicus [1] = test: Antidiabetic activity in overnight fasted Wistar rat assessed as reduction in plasma glucose level at 30 mg/kg, po by oral glucose tolerance test; type: functional, organism-based; parameters: dose 30 mg/kg
Method in brief: (§1)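 Normal Wistar rats were given a glucose load by the oral glucose tolerance method, and plasma glucose rise was followed after oral test dosing. Glibenclamide was the reference drug. Data are mean ± SEM of six observations versus control, analysed by one-way ANOVA with Dunnett test (p < 0.05, p < 0.01).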

Rattus norvegicus [2] = test: Antidiabetic activity in Wistar rat model of streptozotocin-induced diabetes assessed as reduction in plasma glucose level at 30 mg/kg, po and dosage repeated for 15 days by GOD-POD method; type: functional, organism-based; parameters: dose 30 mg/kg
Rattus norvegicus [3] = test: Effect on body weight in Wistar rat model of streptozotocin-induced diabetes at 30 mg/kg, po measured over 15 days; type: ADME, organism-based; parameters: dose 30 mg/kg, route oral; settings: in vivo, 360 h
3T3-L1 = test: Increase in PPARgamma gene expression in mouse 3T3L1 cells at 10 uM incubated for 24 hrs by RT-PCR method; type: functional
[4] = molecular target: Peroxisome proliferator-activated receptor gamma (Mus musculus) (UniProt P37238); test: Transactivation of PPARgamma (mouse) expressed in 3T3-L1 cells incubated for 24 hrs by luciferase reporter gene assay relative to rosiglitazone
Chain of Peroxisome proliferator-activated receptor gamma (Mus musculus) (P37238 whole entry, looked up): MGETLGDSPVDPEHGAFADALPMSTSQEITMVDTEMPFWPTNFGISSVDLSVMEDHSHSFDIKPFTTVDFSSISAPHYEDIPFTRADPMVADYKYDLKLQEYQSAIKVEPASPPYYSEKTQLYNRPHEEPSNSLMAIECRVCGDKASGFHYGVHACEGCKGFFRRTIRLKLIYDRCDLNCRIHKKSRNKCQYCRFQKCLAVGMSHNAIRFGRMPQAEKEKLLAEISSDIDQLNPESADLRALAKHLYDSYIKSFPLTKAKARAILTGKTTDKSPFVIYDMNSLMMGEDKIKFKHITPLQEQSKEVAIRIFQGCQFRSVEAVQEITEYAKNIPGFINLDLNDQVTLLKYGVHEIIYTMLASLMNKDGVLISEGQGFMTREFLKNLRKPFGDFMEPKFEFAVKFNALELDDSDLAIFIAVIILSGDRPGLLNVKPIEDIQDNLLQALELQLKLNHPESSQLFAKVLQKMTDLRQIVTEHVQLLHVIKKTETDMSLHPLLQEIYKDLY

Rattus norvegicus [5] = test: Increase in body weight in Wistar rat model of streptozotocin-induced diabetes at 30 mg/kg, po measured over 15 days; type: ADME, organism-based; parameters: dose 30 mg/kg, route oral; settings: in vivo, 360 h
Rattus norvegicus [6] = test: Antidiabetic activity in overnight fasted Wistar rat assessed as reduction in plasma glucose level at 36 mg/kg, po by oral glucose tolerance test; type: functional, organism-based; parameters: dose 36 mg/kg; method in brief: as §1
Rattus norvegicus [7] = test: Antidiabetic activity in Wistar rat model of streptozotocin-induced diabetes assessed as reduction in plasma glucose level at 36 mg/kg, po and dosage repeated for 15 days by GOD-POD method; type: functional, organism-based; parameters: dose 36 mg/kg
Rattus norvegicus [8] = test: Effect on body weight in Wistar rat model of streptozotocin-induced diabetes at 36 mg/kg, po measured over 15 days; type: ADME, organism-based; parameters: dose 36 mg/kg, route oral; settings: in vivo, 360 h

Activity [4]	SMILES	inhibition (Rattus norvegicus [1])	inhibition (Rattus norvegicus [2])	Activity (Rattus norvegicus [3])	fold change (FC) (3T3-L1)	Activity (Rattus norvegicus [5])	inhibition (Rattus norvegicus [6])	inhibition (Rattus norvegicus [7])	Activity (Rattus norvegicus [8])
inactive	Cc1ccccc1NC(=O)NS(=O)(=O)c1ccc(N2N=C(c3cccs3)CC2c2ccccc2)cc1 (stereo not drawn)	Active	Active	Non-toxic	0.95	–	–	–	–
inactive	CCCCNC(=O)NS(=O)(=O)c1ccc(N2N=C(c3cccs3)CC2c2cccs2)cc1 (stereo not drawn)	Active	–	–	–	Toxic	–	–	–
inactive	O=C(NCc1ccccc1)NS(=O)(=O)c1ccc(N2N=C(c3cccs3)CC2c2ccccc2)cc1 (stereo not drawn)	Active	Active	Non-toxic	–	–	–	–	–
inactive	COc1ccc(C2CC(c3cccs3)=NN2c2ccc(S(=O)(=O)NC(=O)Nc3ccc(C)cc3)cc2)cc1 (stereo not drawn)	Active	–	Non-toxic	–	–	–	–	–
inactive	COc1ccc(NC(=O)NS(=O)(=O)c2ccc(N3N=C(c4cccs4)CC3c3cccs3)cc2)cc1 (stereo not drawn)	Active	Active	Non-toxic	–	–	–	–	–
–	Cc1ccc(C2CC(c3cccs3)=NN2c2ccc(S(=O)(=O)NC(=O)Nc3ccccc3C)cc2)s1 (stereo not drawn)	–	–	Non-toxic	–	–	–	–	–
inactive	CN(C)c1ccc(C2CC(c3cccs3)=NN2c2ccc(S(=O)(=O)NC(=S)NCc3ccccc3)cc2)cc1 (stereo not drawn)	Active	–	Non-toxic	–	–	–	–	–
inactive	COc1ccc(NC(=O)NS(=O)(=O)c2ccc(N3N=C(c4cccs4)CC3c3ccccc3)cc2)cc1 (stereo not drawn)	Active	Active	Non-toxic	–	–	–	–	–
inactive	Cc1ccc(NC(=O)NS(=O)(=O)c2ccc(N3N=C(c4cccs4)CC3c3ccc(N(C)C)cc3)cc2)cc1 (stereo not drawn)	Active	–	Non-toxic	–	–	–	–	–
inactive	CN(C)c1ccc(C2CC(c3cccs3)=NN2c2ccc(S(=O)(=O)NC(=O)NCc3ccccc3)cc2)cc1 (stereo not drawn)	Active	–	–	–	Toxic	–	–	–
inactive	CCCCNC(=O)NS(=O)(=O)c1ccc(N2N=C(c3cccs3)CC2c2ccccc2)cc1 (stereo not drawn)	Active	Active	–	–	Toxic	–	–	–
inactive	O=C(NCc1ccccc1)NS(=O)(=O)c1ccc(N2N=C(c3cccs3)CC2c2cccs2)cc1 (stereo not drawn)	Active	–	Non-toxic	–	–	–	–	–
inactive	Cc1ccc(C2CC(c3cccs3)=NN2c2ccc(S(=O)(=O)NC(=O)NCc3ccccc3)cc2)s1 (stereo not drawn)	Active	–	Non-toxic	–	–	–	–	–
inactive	Cc1ccc(NC(=O)NS(=O)(=O)c2ccc(N3N=C(c4cccs4)CC3c3cccs3)cc2)cc1 (stereo not drawn)	Active	–	Non-toxic	–	–	–	–	–
–	CN(CCOc1ccc(CC2SC(=O)NC2=O)cc1)c1ccccn1 (stereo not drawn) [ROSIGLITAZONE]	–	–	–	1.5	–	Active	Active	Toxic
inactive	COc1ccc(Cl)cc1C(=O)NCCc1ccc(S(=O)(=O)NC(=O)NC2CCCCC2)cc1 [GLYBURIDE]	Active	Active	–	1	Toxic	–	–	–
inactive	Cc1ccc(NC(=O)NS(=O)(=O)c2ccc(N3N=C(c4cccs4)CC3c3ccccc3)cc2)cc1 (stereo not drawn)	Active	Active	–	–	–	–	–	–
